Results reported in ChEMBL document CHEMBL1135587, “Discovery and structure-activity relationship of N-(ureidoalkyl)-benzyl-piperidines as potent small molecule CC chemokine receptor-3 (CCR3) antagonists” (J Med Chem, 2002).

Experiments:
[1] = target: T1, C-C chemokine receptor type 3 (Homo sapiens) (UniProt P51677); assay: Evaluated for % inhibitory activity against human Chemokine receptor type 3 expressed in chinese hamster ovary cells; type: cell-based; details: CHO; concentration not given here
T1 sequence (whole entry): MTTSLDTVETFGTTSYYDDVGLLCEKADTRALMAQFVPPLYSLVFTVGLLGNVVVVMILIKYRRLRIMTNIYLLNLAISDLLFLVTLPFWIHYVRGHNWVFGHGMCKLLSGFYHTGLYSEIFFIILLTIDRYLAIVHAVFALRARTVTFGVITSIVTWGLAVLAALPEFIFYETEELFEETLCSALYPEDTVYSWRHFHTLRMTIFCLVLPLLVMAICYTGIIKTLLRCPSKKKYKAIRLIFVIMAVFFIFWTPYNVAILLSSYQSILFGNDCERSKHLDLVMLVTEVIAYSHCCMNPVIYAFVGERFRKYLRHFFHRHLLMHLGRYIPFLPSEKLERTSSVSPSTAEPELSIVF
Procedure, shortened: (§1)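 CHO cells transfected with human CCR3, 5×10^5 per well, incubated 30 min at room temperature with 150 pM (final) 125I-labeled human eotaxin and compound. Binding buffer: RPMI 1640 with 0.5% BSA, 20 mM HEPES, 5 mM MgCl2. Filtration on protamine-treated filter plates, washed with binding buffer plus 0.5 M NaCl, filter counted. Nonspecific binding defined with 100 nM eotaxin. Percent inhibition taken against compound-free total binding. IC50 values are the mean of usually three determinations.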

[2] = target: T2, C-C chemokine receptor type 3 (Homo sapiens, UniProt P51677); assay: Inhibitory activity against recombinant human Chemokine receptor type 3 (CCR3) expressed in chinese hamster ovary cells; type: cell-based, CHO; procedure, shortened: as §1
T2 sequence (P51677 whole entry): T1 sequence (whole entry)

[3] = The compound was evaluated for its eotaxin-induced chemotaxis; type: functional, Homo sapiens
Procedure, shortened: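 Freshly isolated human eosinophils at 1×10^6 cells/mL in RPMI 1640/0.1% BSA; cells and 20 nM human eotaxin each mixed 1:1 with compound-containing medium. Eotaxin/compound in the lower well, cells/compound above, across a 5 μm PVP-free polycarbonate filter, 45 min at 37 °C. Filter wiped, dried and Wright Giemsa-stained; migrated cells counted by microscopy.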

[4] = The compound was evaluated for its intracellular calcium mobilization; type: functional, cell-based; details: Homo sapiens
Procedure, shortened: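 Freshly isolated human eosinophils loaded with 5 μM fluo-3 for 60 min at 37 °C, washed, then plated at 2×10^5/well in phenol red-free binding buffer. Compound or buffer added for 5 min, then eotaxin to 10 nM final, read on FLIPR. Base-to-peak fluorescence shift measured in duplicate; inhibition at graded concentrations expressed as percent of the compound-free eotaxin control to give IC50.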

[5] = target: T1, C-C chemokine receptor type 3 (Homo sapiens); assay: Evaluated for its inhibitory activity against human Chemokine receptor type 3 expressed in chinese hamster ovary cells at 10 uM; type: cell-based; details: CHO; procedure, shortened: as §1
[6] = target: T3, C-C chemokine receptor type 1 (Homo sapiens, UniProt P32246); assay: Inhibitory activity against human Chemokine receptor type 1 expressed in chinese hamster ovary cells; type: cell-based, CHO
T3 sequence (P32246 whole entry): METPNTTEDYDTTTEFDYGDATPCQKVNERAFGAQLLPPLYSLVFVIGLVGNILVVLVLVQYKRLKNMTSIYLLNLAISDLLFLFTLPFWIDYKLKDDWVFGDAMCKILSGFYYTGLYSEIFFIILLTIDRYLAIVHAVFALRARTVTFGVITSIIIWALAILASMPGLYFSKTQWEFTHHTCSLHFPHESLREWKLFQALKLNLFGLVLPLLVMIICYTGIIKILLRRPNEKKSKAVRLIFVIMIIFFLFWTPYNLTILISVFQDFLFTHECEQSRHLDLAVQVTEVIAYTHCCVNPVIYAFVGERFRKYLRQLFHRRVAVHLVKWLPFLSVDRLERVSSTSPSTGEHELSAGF

[7] = target: T2, C-C chemokine receptor type 3; assay: Evaluated for its inhibitory activity against human Chemokine receptor type 3 expressed in chinese hamster ovary cells; type: cell-based, CHO
Procedure, shortened: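 Competition binding on CHO cells transfected with human CCR3, 5×10^5 cells per well, against 125I-human eotaxin at 150 pM final. Binding buffer: RPMI 1640 with 0.5% BSA, 20 mM HEPES, 5 mM MgCl2. Incubated 30 min at room temperature, then filtered on protamine-treated plates and washed with buffer plus 0.5 M NaCl before counting. Background binding defined with 100 nM eotaxin. Percent inhibition taken against the compound-free total. Values usually mean of three determinations.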

[8] = target: T1, C-C chemokine receptor type 3 (Homo sapiens); assay: Evaluated for its % inhibitory activity against human Chemokine receptor type 3 expressed in chinese hamster ovary cells; type: cell-based; details: CHO; concentration not given here; procedure, shortened: as §1
[9] = target: T1, C-C chemokine receptor type 3 (Homo sapiens); assay: Evaluated for its inhibitory activity against human Chemokine receptor type 3 expressed in chinese hamster ovary cells at 5 uM; type: cell-based; details: CHO; procedure, shortened: as §1
[10] = target: T1, C-C chemokine receptor type 3 (Homo sapiens); assay: Evaluated for its inhibitory activity against Chemokine receptor type 3 at 5 uM; procedure, shortened: as §1
[11] = target: T1, C-C chemokine receptor type 3 (Homo sapiens); assay: Evaluated for its % inhibitory activity against Chemokine receptor type 3 at 5 uM; procedure, shortened: as §1

SMILES | IC50 [2] [nM] | IC50 [6] [nM] | also measured
COc1ccc(NC(=O)Nc2ccc(CN3CCC(Cc4ccccc4)CC3)cc2)cc1 |  |  | inhibition [1]: 48%
COC(=O)c1cccc(NC(=O)Nc2cccc(C(C)=O)c2)c1CN1CCC(Cc2ccc(F)cc2)CC1 | 8 |  | IC50 [3]: 76 nM; IC50 [4]: 8.2 nM
OC1(c2ccc(Cl)cc2)CCN(CCc2ccccc2)CC1 |  |  | inhibition [5]: 19%
CN(C)CCNC(=O)NCC(CCCN1CCC(O)(c2ccc(Cl)cc2)CC1)(c1ccccc1)c1ccccc1 | 2230 | 67 | 
N#CC(CCCN1CCN(Cc2ccccc2)CC1)(c1ccccc1)c1ccccc1 | 14100 | > 50000 | 
O=C(NCC(CCCN1CCC(O)(c2ccc(Cl)cc2)CC1)(c1ccccc1)c1ccccc1)Nc1ccccc1 | 9800 | < 780 | 
CNC(=O)NCC(CCCN1CCC(O)(c2ccc(Cl)cc2)CC1)(c1ccccc1)c1ccccc1 | 8300 | < 780 | 
N#CC(CCCN1CCC(O)(c2ccc(Cl)cc2)CC1)(c1ccccc1)c1ccccc1 [BERLEX COMPOUND] | 9000 | 630 | 
c1ccc(CC2CCN(Cc3ccccc3)CC2)cc1 | 8300 | > 50000 | 
O=C(NCCc1ccc(F)cc1)NCC(CCCN1CCC(O)(c2ccc(Cl)cc2)CC1)(c1ccccc1)c1ccccc1 | 2200 | 295 | 
c1ccc(CCN2CCC(Cc3ccccc3)CC2)cc1 | 7100 | > 50000 | 
OC1(c2ccc(Cl)cc2)CCN(Cc2ccccc2)CC1 |  |  | IC50 [7]: 18.7 µM
O=C(NCCCCO)NCC(CCCN1CCC(O)(c2ccc(Cl)cc2)CC1)(c1ccccc1)c1ccccc1 | 5950 | 240 | 
COC(=O)c1ccc(CN2CCC(Cc3ccccc3)CC2)c(NC(=O)Nc2cccc(C#N)c2)c1 |  |  | inhibition [8]: 72%
N#Cc1cccc(NC(=O)Nc2ccc(CN3CCC(Cc4ccccc4)CC3)cc2)c1 |  |  | inhibition [9]: 47%
COc1ccc(NC(=O)NCC(CCCN2CCC(O)(c3ccc(Cl)cc3)CC2)(c2ccccc2)c2ccccc2)cc1 | 7600 | 780 | 
O=C(Nc1cc(F)ccc1F)Nc1ccccc1CN1CCC(O)(c2ccc(Cl)cc2)CC1 |  |  | inhibition [9]: 21%
O=C(NCCCO)NCC(CCCN1CCC(O)(c2ccc(Cl)cc2)CC1)(c1ccccc1)c1ccccc1 | 2350 | 31 | 
CNC(=O)c1ccc(NC(=O)Nc2cccc(C(C)=O)c2)c(CN2CCC(Cc3ccc(F)cc3)CC2)c1 | 8 |  | IC50 [4]: 11.8 nM

SMILES | IC50 [2] [nM] | IC50 [6] [nM] | also measured
c1ccc(CCCCN2CCC(Cc3ccccc3)CC2)cc1 | 3800 | > 50000 | 
NCC(CCCN1CCC(O)(c2ccc(Cl)cc2)CC1)(c1ccccc1)c1ccccc1 | 12000 | 760 | 
N#CC(CCCN1CCC(Cc2ccccc2)CC1)(c1ccccc1)c1ccccc1 | 4600 | > 50000 | 
O=C(NCC(CCCN1CCC(O)(c2ccc(Cl)cc2)CC1)(c1ccccc1)c1ccccc1)Nc1ccc(C(F)(F)F)cc1 | 5200 | 890 | 
CC(C)(C)NC(=O)NCC(CCCN1CCC(O)(c2ccc(Cl)cc2)CC1)(c1ccccc1)c1ccccc1 | 3000 | 71 | 
O=C(NCC(CCCN1CCC(O)(c2ccc(Cl)cc2)CC1)(c1ccccc1)c1ccccc1)Nc1ccncc1 | 3500 | 167 | 
O=C(Nc1ccccc1)Nc1ccccc1/C(CN1CCC(Cc2ccccc2)CC1)=N\O |  |  | inhibition [10]: 59%
O=C(Nc1ccccc1)Nc1cccc(C(O)CN2CCC(Cc3ccccc3)CC2)c1 (centres undefined) |  |  | inhibition [9]: 71%
CC(=O)c1cccc(NC(=O)Nc2ccc(C(N)=O)cc2CN2CCC(Cc3ccc(F)cc3)CC2)c1 | 3 |  | IC50 [4]: 9.5 nM
O=C(NCc1ccccc1)NCC(CCCN1CCC(O)(c2ccc(Cl)cc2)CC1)(c1ccccc1)c1ccccc1 | 8300 | < 780 | 
CC(=O)c1cccc(NC(=O)Nc2cccc(C(N)=O)c2CN2CCC(Cc3ccc(F)cc3)CC2)c1 | 2 |  | IC50 [3]: 46 nM; IC50 [4]: 5.9 nM
CC(C)NC(=O)NCC(CCCN1CCC(O)(c2ccc(Cl)cc2)CC1)(c1ccccc1)c1ccccc1 | 6100 | < 780 | 
O=C(NCC(CCCN1CCC(O)(c2ccc(Cl)cc2)CC1)(c1ccccc1)c1ccccc1)Nc1cc(F)ccc1F | 5700 | 1340 | 
O=C(Nc1cc(F)ccc1F)Nc1ccccc1N1CCC(Cc2ccccc2)CC1 |  |  | inhibition [9]: 9%
CNC(=O)c1cccc(NC(=O)Nc2cccc(OC)c2)c1CN1CCC(Cc2ccc(F)cc2)CC1 | 2 |  | IC50 [4]: 4.2 nM
O=C(Nc1ccc(F)cc1F)Nc1ccccc1C(=O)CN1CCC(Cc2ccccc2)CC1 |  |  | inhibition [11]: 35%
CNC(=O)c1cccc(NC(=O)Nc2cccc(C(C)=O)c2)c1CN1CCC(Cc2ccc(F)cc2)CC1 | 1 |  | IC50 [3]: 30 nM; IC50 [4]: 1.4 nM
O=C(Nc1cc(F)ccc1F)Nc1ccccc1CN1CCN(Cc2ccccc2)CC1 |  |  | inhibition [9]: 28%

Second part, led by results:

IC50 [2] [nM] | IC50 [6] [nM] | SMILES | also measured
1 |  | CNC(=O)c1cccc(NC(=O)Nc2cccc(C#N)c2)c1CN1CCC(Cc2ccc(F)cc2)CC1 | IC50 [4]: 5.3 nM
1750 | > 50000 | O=C(Nc1cc(F)ccc1F)Nc1ccccc1CN1CCC(Cc2ccccc2)CC1 | 
180 | > 10000 | COc1cccc(NC(=O)Nc2ccccc2CCN2CCC(Cc3ccccc3)CC2)c1 | 
410 | > 10000 | O=C(Nc1cc(F)ccc1F)Nc1ccccc1C(O)CN1CCC(Cc2ccccc2)CC1 (centres undefined) | 
2 |  | CNC(=O)c1cccc(NC(=O)Nc2ccccc2)c1CN1CCC(Cc2ccc(F)cc2)CC1 | IC50 [4]: 4.3 nM
750 | > 10000 | COc1ccc(NC(=O)Nc2ccccc2CN2CCC(Cc3ccccc3)CC2)cc1 | 
2.6 |  | CC(=O)c1cccc(NC(=O)Nc2ccccc2CCN2CCC(Cc3ccc(F)cc3)CC2)c1 | IC50 [3]: 71 nM
450 | > 10000 | O=C(Nc1ccc2c[nH]nc2c1)Nc1ccccc1CN1CCC(Cc2ccccc2)CC1 | 
450 | > 10000 | O=C(Nc1ccc2[nH]ncc2c1)Nc1ccccc1CN1CCC(Cc2ccccc2)CC1 | 
750 | > 10000 | N#Cc1cccc(NC(=O)Nc2ccccc2CN2CCC(Cc3ccccc3)CC2)c1 | 
81 | > 10000 | COc1cccc(NC(=O)Nc2ccccc2C(O)CN2CCC(Cc3ccccc3)CC2)c1 (centres undefined) | 
3900 | > 50000 | O=C(Nc1ccccc1CN1CCC(Cc2ccccc2)CC1)NC1CCN(Cc2ccccc2)CC1 | 
600 | > 10000 | COc1cccc(NC(=O)Nc2ccccc2CN2CCC(Cc3ccccc3)CC2)c1 | 
7600 | > 50000 | O=C(NCCN1CCCCC1)Nc1ccccc1CN1CCC(Cc2ccccc2)CC1 | 
